According to ChEMBL document CHEMBL4325893, “Synthesis and antibacterial profiles of targeted triclosan derivatives” (2019):
≈ marks a conversion by molar mass, not a printed value.

How the values were obtained:
[1] = test system: Salmonella enterica subsp. enterica serovar Abony; experiment: Antibacterial activity against Salmonella enterica subspecies enterica serotype Abony NCTC 6017 after 18 hrs; assay type: functional; conditions: NCTC 6017, 18 h
In short: (§1)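 Broth microdilution in Nutrient Broth No. 2; stocks in ethanol diluted to 0.01–128 µg/ml (triclosan) or 0.25–256 µg/ml (glycosides). Overnight 37 °C NB2 cultures diluted 1 in 10^4 in saline and added to the dilutions. Incubation at 37 °C with agitation, OD read every 15 min; MIC is the lowest concentration preventing any OD rise after 18 h.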

[2] = test system: Klebsiella aerogenes; experiment: Antibacterial activity against Enterobacter aerogenes ATCC 13048 after 18 hrs; assay type: functional; conditions: ATCC 13048, 18 h; in short: as §1
[3] = test system: Cronobacter sakazakii; experiment: Antibacterial activity against Cronobacter sakazakii 29544 after 18 hrs; assay type: functional; conditions: Cronobacter sakazakii, 29544, 18 h; in short: as §1
[4] = Antibacterial activity against Salmonella enterica subspecies enterica serotype Infantis OCC 2133 after 18 hrs; assay type: functional, Salmonella enterica subsp. enterica serovar Infantis; conditions: OCC 2133, 18 h; in short: as §1
[5] = test system: Enterococcus faecalis; experiment: Antibacterial activity against Enterococcus faecalis ATCC 29212 after 18 hrs; assay type: functional; conditions: ATCC 29212, 18 h; in short: as §1
[6] = test system: Bacillus subtilis; experiment: Antibacterial activity against Bacillus subtilis NCTC 10073 after 18 hrs; assay type: functional; conditions: NCTC 10073, 18 h; in short: as §1
[7] = Antibacterial activity against Salmonella enterica subspecies enterica serotype Arizonae OCC 706 after 18 hrs; assay type: functional, Salmonella enterica subsp. enterica serovar Arizonae; conditions: OCC 706, 18 h; in short: as §1
[8] = test system: Salmonella enteritidis; experiment: Antibacterial activity against Salmonella enterica subspecies enterica serotype Enteritidis 13076 after 18 hrs; assay type: functional, Salmonella enterica subsp. enterica serovar Enteritidis; conditions: Salmonella enterica, 13076, 18 h; in short: as §1
[9] = test system: Escherichia hermannii; experiment: Antibacterial activity against Escherichia hermannii 33650 after 18 hrs; assay type: functional; conditions: Atlantibacter hermannii, 33650, 18 h; in short: as §1
[10] = test system: Staphylococcus aureus; experiment: Antibacterial activity against Staphylococcus aureus NCTC 13758 after 18 hrs; assay type: functional; conditions: NCTC 13758, 18 h; in short: as §1
[11] = test system: Staphylococcus aureus; experiment: Antibacterial activity against Staphylococcus aureus ATCC 9144 after 18 hrs; assay type: functional; conditions: ATCC 9144, 18 h; in short: as §1
[12] = test system: Escherichia coli; experiment: Antibacterial activity against Escherichia coli ATCC 25922 after 18 hrs; assay type: functional; conditions: ATCC 25922, 18 h; in short: as §1
[13] = test system: Staphylococcus aureus; experiment: Antibacterial activity against Staphylococcus aureus OCC 104 after 18 hrs; assay type: functional; conditions: OCC 104, 18 h; in short: as §1
[14] = test system: Escherichia coli; experiment: Antibacterial activity against Escherichia coli OCC 122 after 18 hrs; assay type: functional; conditions: OCC 122, 18 h; in short: as §1
[15] = test system: Escherichia coli; experiment: Antibacterial activity against Escherichia coli ATCC 8739 after 18 hrs; assay type: functional; conditions: ATCC 8739, 18 h; in short: as §1
[16] = test system: Escherichia coli; experiment: Antibacterial activity against Escherichia coli NCTC 13216 after 18 hrs; assay type: functional; conditions: NCTC 13216, 18 h; in short: as §1
[17] = test system: Streptococcus pneumoniae; experiment: Antibacterial activity against Streptococcus pneumoniae 6305 after 18 hrs; assay type: functional; conditions: Streptococcus pneumoniae, 6305, 18 h
In short: (§2)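 Broth microdilution in Nutrient Broth No. 2. Ethanol stocks were diluted in broth to 0.01–128 µg/ml for triclosan and 0.25–256 µg/ml for glycosides. Overnight 37°C NB2 cultures were diluted 1 in 10^4 in saline and added to the wells. Plates were incubated at 37°C with OD read every 15 min after agitation. MIC was the lowest concentration giving no OD increase at 18 h.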

[18] = Antibacterial activity against Enterobacter cloacae ATCC 13047 after 18 hrs; assay type: functional, Enterobacter cloacae subsp. cloacae; conditions: ATCC 13047, 18 h; in short: as §1
[19] = test system: Streptococcus pyogenes; experiment: Antibacterial activity against Streptococcus pyogenes ATCC 19615 after 18 hrs; assay type: functional; conditions: ATCC 19615, 18 h; in short: as §2
[20] = test system: Serratia marcescens; experiment: Antibacterial activity against Serratia marcescens OCC 217 after 18 hrs; assay type: functional; conditions: OCC 217, 18 h; in short: as §1
[21] = test system: Bacillus cereus; experiment: Antibacterial activity against Bacillus cereus ATCC 14579 after 18 hrs; assay type: functional; conditions: ATCC 14579, 18 h; in short: as §1
[22] = test system: Escherichia coli; experiment: Antibacterial activity against Escherichia coli ATCC 11775 after 18 hrs; assay type: functional; in short: as §1
[23] = test system: Streptococcus viridans; experiment: Antibacterial activity against Streptococcus viridans OCC 234 after 18 hrs; assay type: functional; conditions: OCC 234, 18 h; in short: as §2
[24] = test system: Citrobacter freundii; experiment: Antibacterial activity against Citrobacter freundii OCC 851 after 18 hrs; assay type: functional; conditions: OCC 851, 18 h; in short: as §1
[25] = test system: Staphylococcus aureus; experiment: Antibacterial activity against Staphylococcus aureus ATCC 29213 after 18 hrs; assay type: functional; conditions: ATCC 29213, 18 h; in short: as §1
[26] = test system: Proteus vulgaris; experiment: Antibacterial activity against Proteus vulgaris OCC 195 after 18 hrs; assay type: functional; conditions: OCC 195, 18 h; in short: as §1
[27] = test system: Staphylococcus epidermidis; experiment: Antibacterial activity against Staphylococcus epidermidis ATCC 14990 after 18 hrs; assay type: functional; conditions: ATCC 14990, 18 h; in short: as §1
[28] = test system: Pseudomonas aeruginosa; experiment: Antibacterial activity against Pseudomonas aeruginosa ATCC 27853 after 18 hrs; assay type: functional; conditions: ATCC 27853, 18 h; in short: as §1

OC[C@H]1O[C@H](Oc2cc(Cl)ccc2Oc2ccc(Cl)cc2Cl)[C@H](O)[C@@H](O)[C@H]1O
MIC [1]: 32 to 64 µg/mL (≈ 70.8 to 142 µM) | MIC [2]: 128 µg/mL (≈ 283 µM) | MIC [3]: 128 µg/mL (≈ 283 µM) | MIC [4]: 32 to 64 µg/mL (≈ 70.8 to 142 µM) | MIC [5]: > 256 µg/mL | MIC [6]: 256 µg/mL (≈ 567 µM) | MIC [7]: 32 to 64 µg/mL (≈ 70.8 to 142 µM) | MIC [8]: 32 to 64 µg/mL (≈ 70.8 to 142 µM) | MIC [9]: 32 µg/mL (≈ 70.8 µM) | MIC [10]: 8 to 16 µg/mL (≈ 17.7 to 35.4 µM) | MIC [11]: 8 to 16 µg/mL (≈ 17.7 to 35.4 µM) | MIC [12]: 16 to 64 µg/mL (≈ 35.4 to 142 µM) | MIC [13]: 8 to 16 µg/mL (≈ 17.7 to 35.4 µM) | MIC [14]: 16 to 64 µg/mL (≈ 35.4 to 142 µM) | MIC [15]: 16 to 64 µg/mL (≈ 35.4 to 142 µM) | MIC [16]: 16 to 64 µg/mL (≈ 35.4 to 142 µM) | MIC [17]: 128 µg/mL (≈ 283 µM) | MIC [18]: 32 µg/mL (≈ 70.8 µM) | MIC [19]: 256 µg/mL (≈ 567 µM) | MIC [20]: > 256 µg/mL | MIC [21]: > 256 µg/mL | MIC [22]: 16 to 64 µg/mL (≈ 35.4 to 142 µM) | MIC [23]: > 256 µg/mL | MIC [24]: 64 µg/mL (≈ 142 µM) | MIC [25]: 8 to 16 µg/mL (≈ 17.7 to 35.4 µM) | MIC [26]: 64 µg/mL (≈ 142 µM) | MIC [27]: 8 to 32 µg/mL (≈ 17.7 to 70.8 µM) | MIC [28]: > 256 µg/mL
